# Laboratory results taken from ChEMBL document CHEMBL3822431, “Hydroxychalcone inhibitors of Streptococcus mutans glucosyl transferases and biofilms as potential anticaries agents” (Bioorg Med Chem Lett, 2016).
# The source made the active and inactive calls. No cut-off for these calls is given here.
# Experiments:
# Streptococcus mutans [1] = test: Growth inhibition of Streptococcus mutans UA159 at 200 uM after 24 hrs; type: organism-based; conditions: for growth inhibition (GI): streptococcus mutans, […], 24 h, 200 µM; for inhibition at 200 µM: Streptococcus mutans, UA159, 24 h, read-out: GI
# Method in brief: (§1)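 S. mutans UA159, S. sanguinis or S. gordonii co-incubated with compound at various concentrations; growth read as OD470; inhibition expressed relative to DMSO.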
# Streptococcus mutans [2] = test: Inhibition of biofilm formation of Streptococcus mutans UA159 at 200 uM after 16 hrs by crystal violet staining; type: functional; conditions: for inhibition at 200 µM: UA159, 16 h
# Method in brief: (§2)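 S. mutans UA159 co-incubated with compound at various concentrations; biofilm quantified by crystal violet protocol, read at OD562.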
# Streptococcus mutans [3] = test: Inhibition of biofilm formation of Streptococcus mutans UA159 after 16 hrs by crystal violet staining based serial dilution method; type: functional, organism-based; method in brief: as §2
# Streptococcus mutans [4] = test: Selectivity index, ratio of growth inhibition IC50 for Streptococcus mutans UA159 to biofilm inhibition IC50 for Streptococcus mutans UA159
# Streptococcus mutans [5] = test: Growth inhibition of Streptococcus mutans UA159 after 16 hrs; type: organism-based
# Method in brief: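 S. mutans UA159 co-incubated with compound at various concentrations; growth measured at OD470.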
# Streptococcus sanguinis = test: Growth inhibition of Streptococcus sanguinis SK36 at 200 uM after 24 hrs; conditions: SK36, 24 h, read-out: GI; method in brief: as §1
# Streptococcus gordonii = test: Growth inhibition of Streptococcus gordonii at 200 uM after 24 hrs; type: organism-based; conditions: read-out: GI; method in brief: as §1
# [6] = molecular target: T1, Glucosyltransferase-SI (Streptococcus mutans serotype c (strain ATCC 700610 / UA159)) (UniProt P13470); test: Inhibition of Wild-type Streptococcus mutans UA159 glucosyltransferase C at 50 uM by zymography
# T1 sequence (whole entry): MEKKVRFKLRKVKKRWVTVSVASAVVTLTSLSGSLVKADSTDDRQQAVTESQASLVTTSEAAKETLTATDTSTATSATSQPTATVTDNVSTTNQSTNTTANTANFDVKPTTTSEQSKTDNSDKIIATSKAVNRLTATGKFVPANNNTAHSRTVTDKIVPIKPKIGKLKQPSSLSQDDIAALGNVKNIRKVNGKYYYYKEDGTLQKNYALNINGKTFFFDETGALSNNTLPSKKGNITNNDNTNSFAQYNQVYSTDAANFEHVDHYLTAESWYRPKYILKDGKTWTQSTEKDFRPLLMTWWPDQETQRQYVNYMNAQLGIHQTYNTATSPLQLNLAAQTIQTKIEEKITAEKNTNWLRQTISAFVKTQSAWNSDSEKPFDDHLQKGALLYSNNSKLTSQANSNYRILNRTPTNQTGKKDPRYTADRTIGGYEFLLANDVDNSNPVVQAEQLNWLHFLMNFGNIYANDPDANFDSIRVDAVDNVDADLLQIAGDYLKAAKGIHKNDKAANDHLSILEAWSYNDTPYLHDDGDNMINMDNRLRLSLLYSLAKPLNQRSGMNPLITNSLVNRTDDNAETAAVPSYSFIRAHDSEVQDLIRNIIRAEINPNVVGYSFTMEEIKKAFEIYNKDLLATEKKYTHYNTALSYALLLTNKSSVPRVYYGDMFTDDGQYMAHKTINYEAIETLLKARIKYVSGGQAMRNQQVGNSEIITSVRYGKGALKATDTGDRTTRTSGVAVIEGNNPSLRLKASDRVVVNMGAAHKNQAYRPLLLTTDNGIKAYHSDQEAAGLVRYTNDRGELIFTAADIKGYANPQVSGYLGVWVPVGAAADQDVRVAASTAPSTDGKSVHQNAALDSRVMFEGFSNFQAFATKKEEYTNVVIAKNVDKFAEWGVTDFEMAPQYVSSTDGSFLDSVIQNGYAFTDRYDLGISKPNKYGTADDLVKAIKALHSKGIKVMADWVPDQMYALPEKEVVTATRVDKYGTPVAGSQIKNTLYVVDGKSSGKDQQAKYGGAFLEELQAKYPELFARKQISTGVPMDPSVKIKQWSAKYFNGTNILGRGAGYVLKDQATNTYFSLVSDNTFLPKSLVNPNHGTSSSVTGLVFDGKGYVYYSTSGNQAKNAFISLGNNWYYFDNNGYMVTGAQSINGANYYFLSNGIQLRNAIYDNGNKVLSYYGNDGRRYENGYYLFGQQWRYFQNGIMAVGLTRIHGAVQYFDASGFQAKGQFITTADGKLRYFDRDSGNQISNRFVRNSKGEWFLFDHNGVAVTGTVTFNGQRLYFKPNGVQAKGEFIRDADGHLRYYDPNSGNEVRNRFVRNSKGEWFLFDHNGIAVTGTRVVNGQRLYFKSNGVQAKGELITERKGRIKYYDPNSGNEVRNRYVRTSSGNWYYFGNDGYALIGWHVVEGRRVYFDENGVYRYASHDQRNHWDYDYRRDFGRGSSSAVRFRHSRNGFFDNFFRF
# Method in brief: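 Compound (50 µM) added to overnight S. mutans UA159 wild-type cultures; Gtfs concentrated from supernatants, run on duplicate SDS-PAGE; second gel used for zymogram, glucan band intensity taken as Gtf activity.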
# [7] = molecular target: T1, Glucosyltransferase-SI (Streptococcus mutans serotype c (strain ATCC 700610 / UA159)); test: Inhibition of Wild-type Streptococcus mutans UA159 glucosyltransferase C at 50 uM by coomassie blue staining based SDS-PAGE method
# Method in brief: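 Compound (50 µM) added to overnight S. mutans UA159 wild-type cultures; Gtfs collected and concentrated from supernatants, run on SDS-PAGE in duplicate; one gel Coomassie blue stained for protein levels.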
# Streptococcus mutans [8] = test: Inhibition of biofilm formation of Streptococcus mutans UA159 at 25 to 100 uM by Syto9 staining based assay; type: functional, organism-based
# Method in brief: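 S. mutans UA159 wild type co-incubated with compound at various concentrations; resulting biofilms stained with Syto9 and examined by microscopy.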
# [9] = Streptococcus mutans, UA159, 16 h, read-out: IC50
# [10] = Streptococcus mutans, UA159, 16 h
compound,measurement,setting,value
"O=C(/C=C/c1ccccc1)c1ccc(O)cc1O [2',4'-DIHYDROXYCHALCONE]",growth inhibition (GI),Streptococcus mutans [1],Not Active
same,inhibition,Streptococcus mutans [2],inactive
O=C(/C=C/c1ccc(O)cc1O)c1cccc(O)c1 (stereo in doubt; 9a),IC50,Streptococcus mutans [3],68 µM
same,Ratio IC50,Streptococcus mutans [4],9.4
O=C(/C=C/c1cc(O)c(O)cc1O)c1ccccc1O (stereo in doubt; 18c),IC50,Streptococcus mutans [3],224 µM
same,IC50,Streptococcus mutans [5]; [9],323 µM
same,Ratio IC50,Streptococcus mutans [4],1.5
O=C(/C=C/c1ccc(O)cc1)c1ccccc1O,inhibition at 200 µM,Streptococcus mutans [1],48%
same,inhibition at 200 µM,Streptococcus mutans [2],27%
COc1ccc(/C=C/C(=O)c2ccc(OC)c(OC)c2)cc1O,inhibition at 200 µM,Streptococcus mutans [1],30%
same,inhibition at 200 µM,Streptococcus mutans [2],27%
O=C(/C=C/c1ccc(O)cc1O)c1cccc(O)c1 (stereo in doubt; 9) [listing 1 of 2 here],IC50,Streptococcus mutans [3],32 µM
same,inhibition at 200 µM,Streptococcus sanguinis,10%
same,IC50,Streptococcus mutans [5],Not Active
same,inhibition at 200 µM,Streptococcus mutans [1],10%
same,inhibition at 200 µM,Streptococcus gordonii,10%
same,inhibition at 200 µM,Streptococcus mutans [2],93%
COc1cc(C(=O)/C=C/c2ccccc2O)ccc1O,IC50,Streptococcus mutans [3]; [10],34 µM
same,IC50,Streptococcus mutans [5]; [9],40 µM
same,inhibition at 200 µM,Streptococcus mutans [1],71%
same,inhibition at 200 µM,Streptococcus mutans [2],85%
O=C(/C=C/c1cc(Cl)cc(Cl)c1O)c1cccc(O)c1,inhibition at 200 µM,Streptococcus mutans [1],82%
same,inhibition at 200 µM,Streptococcus mutans [2],81%
O=C(/C=C/c1cc(O)c(O)cc1O)c1ccccc1O (stereo in doubt; 18d) [listing 1 of 2 here],inhibition,[6],Active
same,inhibition,[7],Active
O=C(/C=C/c1ccccc1O)c1ccc(O)cc1O,growth inhibition (GI),Streptococcus mutans [1],Not Active
same,inhibition,Streptococcus mutans [2],inactive
COc1cc(/C=C/C(=O)c2ccc(O)cc2)cc(OC)c1OC,growth inhibition (GI),Streptococcus mutans [1],Not Active
O=C(/C=C/c1cccc(O)c1)c1ccccc1O,IC50,Streptococcus mutans [3]; [10],64 µM
same,IC50,Streptococcus mutans [5]; [9],32 µM
same,inhibition at 200 µM,Streptococcus mutans [1],86%
same,inhibition at 200 µM,Streptococcus mutans [2],84%
COc1ccc(/C=C/C(=O)c2cc(N(C)C)c(O)c(N(C)C)c2)cc1,growth inhibition (GI),Streptococcus mutans [1],Not Active
same,inhibition,Streptococcus mutans [2],inactive
O=C(/C=C/c1ccccc1O)c1cccc(O)c1,growth inhibition (GI),Streptococcus mutans [1],Not Active
COc1ccc(/C=C/C(=O)c2cc(O)ccc2O)cc1,inhibition at 200 µM,Streptococcus mutans [1],76%
same,inhibition at 200 µM,Streptococcus mutans [2],87%
COc1cc(/C=C/C(=O)c2ccccc2O)ccc1O,IC50,Streptococcus mutans [3]; [10],61 µM
same,IC50,Streptococcus mutans [5]; [9],44 µM
same,inhibition at 200 µM,Streptococcus mutans [1],85%
same,inhibition at 200 µM,Streptococcus mutans [2],86%
COc1ccc(/C=C/C(=O)c2ccc3c(c2)OCO3)cc1O,growth inhibition (GI),Streptococcus mutans [1],Not Active
same,inhibition,Streptococcus mutans [2],inactive
O=C(/C=C/c1cc(O)c(O)cc1O)c1ccccc1O (stereo in doubt; 18d) [listing 2 of 2 here],IC50,Streptococcus mutans [3],76 µM
same,IC50,Streptococcus mutans [5]; read-out: IC50,376 µM
same,Ratio IC50,Streptococcus mutans [4],4.9
O=C(/C=C/c1ccc(O)cc1O)c1cccc(O)c1 (stereo in doubt; 9) [listing 2 of 2 here],inhibition,Streptococcus mutans [8],Active
same,inhibition,Streptococcus mutans [3],Dose-dependent effect
